Data set [1] concerns the target T1, Coagulation factor XIII A chain (Homo sapiens, UniProt P00488).
T1 sequence (P00488 whole entry): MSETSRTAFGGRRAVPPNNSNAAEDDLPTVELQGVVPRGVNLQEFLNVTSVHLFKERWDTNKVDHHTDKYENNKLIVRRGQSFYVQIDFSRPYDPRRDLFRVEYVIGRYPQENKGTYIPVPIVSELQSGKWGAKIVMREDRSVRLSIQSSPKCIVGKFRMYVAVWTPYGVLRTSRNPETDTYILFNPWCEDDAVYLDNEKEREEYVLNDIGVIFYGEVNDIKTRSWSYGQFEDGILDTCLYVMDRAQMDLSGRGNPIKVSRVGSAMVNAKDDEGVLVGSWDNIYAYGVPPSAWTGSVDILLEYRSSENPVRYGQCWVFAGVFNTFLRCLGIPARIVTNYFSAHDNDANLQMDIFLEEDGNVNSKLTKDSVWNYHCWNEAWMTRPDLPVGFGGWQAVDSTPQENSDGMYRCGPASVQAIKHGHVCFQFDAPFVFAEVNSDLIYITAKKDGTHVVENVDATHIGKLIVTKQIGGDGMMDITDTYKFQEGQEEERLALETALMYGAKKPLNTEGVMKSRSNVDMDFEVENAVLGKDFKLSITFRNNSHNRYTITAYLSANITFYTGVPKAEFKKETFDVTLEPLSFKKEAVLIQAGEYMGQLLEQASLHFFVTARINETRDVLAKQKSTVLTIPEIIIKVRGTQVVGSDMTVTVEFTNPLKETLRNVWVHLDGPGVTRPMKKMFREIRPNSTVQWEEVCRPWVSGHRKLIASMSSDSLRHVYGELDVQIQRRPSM
Briefly: In vitro inhibitory concentration of compound against factor XIIIa.

The next data set concerns Cell line. Briefly: Concentration causing reduction in fibrin gamma-chain cross-linking in platelet-depleted human plasma. The class given is functional.
Data set [2] is described as follows: Solubility at pH 7.4 was determined. Format: physicochemical. As to conditions: buffer. The method in brief: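 Aqueous solubility of the inhibitors measured at pH 7.4, reported in mg/mL.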

In brackets after ≈: the same amount, converted by molar mass.

The term IC50 denotes the concentration that inhibits the measured activity by half. High values mean weaker potency in that assay, low ones greater potency in that assay. As usually defined, the solubility is the dissolved amount per volume that the medium holds. Read a high solubility as much dissolved substance.

In data set [1], `O=[N+]([O-])c1ccccc1S(=O)(=O)NCCCCCCNc1ncccc1[N+](=O)[O-]` yielded a half-inhibitory concentration (IC50) of 170 µM.
On to `O=[N+]([O-])c1ccccc1S(=O)(=O)NCCCCCCNc1nsc2nccn12`, for which, in the data set with Cell line, the Concentration amounted to 160 µM.
With `O=[N+]([O-])c1ccc(S(=O)(=O)NCCCCCCNc2n[s+]c3[n-]ccn23)cc1`, in data set [1], the IC50 is 0.91 µM.
In data set [2], `O=C(O)CN(CCCCCCNS(=O)(=O)c1ccccc1[N+](=O)[O-])c1nsc2nccn12` returned a solubility of 380 µg/mL (≈ 787 µM).
